Experiments:
MCF7 = assay: Growth inhibition of human MCF7 cells assessed as cell growth at 1 M after 48 hrs by sulforhodamine B assay; type: functional; set-up: scale not given: the % may be the effect or the level left
In short: (§1)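 NCI 60-cell screen at a single high dose. Cells are grown in RPMI 1640 with 5% FBS and 2 mM L-glutamine, then plated at 5000–40,000 cells/well and held 24 h at 37 °C in 5% CO2 at 100% humidity. Drug is then added and plates are incubated another 48 h, with SRB staining as read-out. Results are given as growth percent (100 = no inhibition, 0 = no net growth, negative = lethality).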

ACHN = assay: Growth inhibition of human ACHN cells assessed as cell growth at 1 M after 48 hrs by sulforhodamine B assay; type: functional; set-up: scale not given: the % may be the effect or the level left; in short: as §1
SN12C = assay: Growth inhibition of human SN12C cells assessed as cell growth at 1 M after 48 hrs by sulforhodamine B assay; type: functional; set-up: scale not given: the % may be the effect or the level left
In short: (§2)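 NCI 60-cell panel screen, single dose (1.0 M as printed). Cells grown in RPMI 1640 with 5% fetal bovine serum and 2 mM L-glutamine, seeded at 5000–40,000 cells/well, preincubated 24 h at 37 °C in 5% CO2 at 100% humidity, then exposed to compound for 48 h. Sulforhodamine B staining read-out. Result given as growth percent: 100 = no inhibition, 0 = no net growth, negative = lethality.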

OVCAR-8 = assay: Growth inhibition of human OVCAR8 cells assessed as cell growth at 1 M after 48 hrs by sulforhodamine B assay; type: functional; set-up: scale not given: the % may be the effect or the level left; in short: as §1
[1] = Growth inhibition of human Hs 578T cells assessed as cell growth at 1 M after 48 hrs by sulforhodamine B assay; type: functional; set-up: scale not given: the % may be the effect or the level left; in short: as §1
OVCAR-4 = assay: Growth inhibition of human OVCAR4 cells assessed as cell growth at 1 M after 48 hrs by sulforhodamine B assay; type: functional; set-up: scale not given: the % may be the effect or the level left; in short: as §1
786-0 = assay: Growth inhibition of human 786-0 cells assessed as cell growth at 1 M after 48 hrs by sulforhodamine B assay; type: functional; set-up: scale not given: the % may be the effect or the level left; in short: as §1
SF-295 = assay: Growth inhibition of human SF295 cells assessed as cell growth at 1 M after 48 hrs by sulforhodamine B assay; type: functional; set-up: scale not given: the % may be the effect or the level left; in short: as §2
K562 = assay: Growth inhibition of human K562 cells assessed as cell growth at 1 M after 48 hrs by sulforhodamine B assay; type: functional; set-up: scale not given: the % may be the effect or the level left; in short: as §1
HOP-62 = assay: Growth inhibition of human HOP62 cells assessed as cell growth at 1 M after 48 hrs by sulforhodamine B assay; type: functional; set-up: scale not given: the % may be the effect or the level left; in short: as §1
Escherichia coli = assay: Antimicrobial activity against Escherichia coli at 1 to 5 ug/ml by agar well diffusion method; type: functional
In short: (§3)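 Agar well diffusion against bacteria and fungi. Inhibition zone is scored beyond the control: ++ 0.6–1.0 cm, + 0.1–0.5 cm, 0 no inhibition.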

OVCAR-3 = assay: Growth inhibition of human OVCAR3 cells assessed as cell growth at 1 M after 48 hrs by sulforhodamine B assay; type: functional; set-up: scale not given: the % may be the effect or the level left; in short: as §1
OVCAR-5 = assay: Growth inhibition of human OVCAR5 cells assessed as cell growth at 1 M after 48 hrs by sulforhodamine B assay; type: functional; set-up: scale not given: the % may be the effect or the level left; in short: as §1
UACC-62 = assay: Growth inhibition of human UACC62 cells assessed as cell growth at 1 M after 48 hrs by sulforhodamine B assay; type: functional; set-up: scale not given: the % may be the effect or the level left; in short: as §2
IGROV-1 = assay: Growth inhibition of human IGROV1 cells assessed as cell growth at 1 M after 48 hrs by sulforhodamine B assay; type: functional; set-up: scale not given: the % may be the effect or the level left; in short: as §1
SF-539 = assay: Growth inhibition of human SF539 cells assessed as cell growth at 1 M after 48 hrs by sulforhodamine B assay; type: functional; set-up: scale not given: the % may be the effect or the level left; in short: as §2
NCI-H23 = assay: Growth inhibition of human NCI-H23 cells assessed as cell growth at 1 M after 48 hrs by sulforhodamine B assay; type: functional; set-up: scale not given: the % may be the effect or the level left; in short: as §1
Malme-3M = assay: Growth inhibition of human MALME-3M cells assessed as cell growth at 1 M after 48 hrs by sulforhodamine B assay; type: functional; set-up: scale not given: the % may be the effect or the level left; in short: as §1
A498 = assay: Growth inhibition of human A498 cells assessed as cell growth at 1 M after 48 hrs by sulforhodamine B assay; type: functional; set-up: scale not given: the % may be the effect or the level left; in short: as §1
Aspergillus fumigatus = assay: Antimicrobial activity against Aspergillus fumigatus at 1 to 5 ug/ml by agar well diffusion method; type: functional; in short: as §3
HCT-116 = assay: Growth inhibition of human HCT116 cells assessed as cell growth at 1 M after 48 hrs by sulforhodamine B assay; type: functional; set-up: scale not given: the % may be the effect or the level left; in short: as §1
SK-MEL-2 = assay: Growth inhibition of human SK-MEL-2 cells assessed as cell growth at 1 M after 48 hrs by sulforhodamine B assay; type: functional; set-up: scale not given: the % may be the effect or the level left; in short: as §2
Rattus norvegicus = organism: Rattus norvegicus; assay: Acute toxicity in albino rat; type: organism-based; conditions: in vivo
In short: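 Male albino rats received injections of increasing doses. LD50 and LD90, the doses killing 50% and 90% of the animals, were calculated by the Austen and Brocklehurst method.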

HOP-92 = assay: Growth inhibition of human HOP92 cells assessed as cell growth at 1 M after 48 hrs by sulforhodamine B assay; type: functional; set-up: scale not given: the % may be the effect or the level left; in short: as §1
Staphylococcus aureus = assay: Antimicrobial activity against Staphylococcus aureus at 1 to 5 ug/ml by agar well diffusion method; type: functional; in short: as §3
[2] = Growth inhibition of human […] cells assessed as cell growth at 1 M after 48 hrs by sulforhodamine B assay; type: functional; set-up: scale not given: the % may be the effect or the level left; in short: as §1
SNB-19 = assay: Growth inhibition of human SNB19 cells assessed as cell growth at 1 M after 48 hrs by sulforhodamine B assay; type: functional; set-up: scale not given: the % may be the effect or the level left; in short: as §2
SNB-75 = assay: Growth inhibition of human SNB75 cells assessed as cell growth at 1 M after 48 hrs by sulforhodamine B assay; type: functional; set-up: scale not given: the % may be the effect or the level left; in short: as §2
M14 = assay: Growth inhibition of human M14 cells assessed as cell growth at 1 M after 48 hrs by sulforhodamine B assay; type: functional; set-up: scale not given: the % may be the effect or the level left; in short: as §1
LOX IMVI = assay: Growth inhibition of human LOXIMVI cells assessed as cell growth at 1 M after 48 hrs by sulforhodamine B assay; type: functional; set-up: scale not given: the % may be the effect or the level left; in short: as §1
[3] = tested on: Syncephalastrum racemosum; assay: Antimicrobial activity against Syncephalastrum racemosum at 1 to 5 ug/ml by agar well diffusion method; type: functional; in short: as §3
PC-3 = assay: Growth inhibition of human PC3 cells assessed as cell growth at 1 M after 48 hrs by sulforhodamine B assay; type: functional; set-up: scale not given: the % may be the effect or the level left; in short: as §1
RXF 393 = assay: Growth inhibition of human RXF393 cells assessed as cell growth at 1 M after 48 hrs by sulforhodamine B assay; type: functional; set-up: scale not given: the % may be the effect or the level left; in short: as §2
HCC 2998 = assay: Growth inhibition of human HCC2998 cells assessed as cell growth at 1 M after 48 hrs by sulforhodamine B assay; type: functional; set-up: scale not given: the % may be the effect or the level left; in short: as §1
CAKI-1 = assay: Growth inhibition of human Caki1 cells assessed as cell growth at 1 M after 48 hrs by sulforhodamine B assay; type: functional; set-up: scale not given: the % may be the effect or the level left; in short: as §1
SF-268 = assay: Growth inhibition of human SF268 cells assessed as cell growth at 1 M after 48 hrs by sulforhodamine B assay; type: functional; set-up: scale not given: the % may be the effect or the level left; in short: as §2
SK-MEL-5 = assay: Growth inhibition of human SK-MEL-5 cells assessed as cell growth at 1 M after 48 hrs by sulforhodamine B assay; type: functional; set-up: scale not given: the % may be the effect or the level left; in short: as §2
NCI/ADR-RES = assay: Growth inhibition of human NCI/ADR-RES cells assessed as cell growth at 1 M after 48 hrs by sulforhodamine B assay; type: functional; set-up: scale not given: the % may be the effect or the level left; in short: as §1
A549 = assay: Growth inhibition of human A549 cells assessed as cell growth at 1 M after 48 hrs by sulforhodamine B assay; type: functional; set-up: scale not given: the % may be the effect or the level left; in short: as §1
Bacillus subtilis = assay: Antimicrobial activity against Bacillus subtilis at 1 to 5 ug/ml by agar well diffusion method; type: functional; in short: as §3

SMILES: CC(=O)c1ccc(N/N=C(\C(=O)c2ccc(Cl)cc2)c2nc(C)cc(=O)[nH]2)cc1
- Activity (MCF7): 89.39%
- Activity (ACHN): 90.63%
- Activity (SN12C): 95.54%
- Activity (OVCAR-8): 92.95%
- Activity [1]: 90.12%
- Activity (OVCAR-4): 99.2%
- Activity (786-0): 103.17%
- Activity (SF-295): 95.38%
- Activity (K562): 87.61%
- Activity (HOP-62): 116.72%
- diameter of the inhibition zone (DIZ) (Escherichia coli): 0 cm
- Activity (OVCAR-3): 104.16%
- Activity (OVCAR-5): 91.69%
- Activity (UACC-62): 80.29%
- Activity (IGROV-1): 94.2%
- Activity (SF-539): 90.87%
- Activity (NCI-H23): 86.1%
- Activity (Malme-3M): 110.47%
- Activity (A498): 97.59%
- diameter of the inhibition zone (DIZ) (Aspergillus fumigatus): 0 cm
- Activity (HCT-116): 90.39%
- Activity (SK-MEL-2): 99.06%
- LD50 (Rattus norvegicus): 1.87034 mg/kg
- LD90 (Rattus norvegicus): 2.25087 mg/kg
- Activity (HOP-92): 97.73%
- diameter of the inhibition zone (DIZ) (Staphylococcus aureus): 0 cm
- Activity [2]: 91.91%
- Activity (SNB-19): 95.91%
- Activity (SNB-75): 91.94%
- Activity (M14): 88.06%
- Activity (LOX IMVI): 90.57%
- diameter of the inhibition zone (DIZ) [3]: 0 cm
- Activity (PC-3): 90.5%
- Activity (RXF 393): 94.35%
- Activity (HCC 2998): 111.21%
- Activity (CAKI-1): 95%
- Activity (SF-268): 95.91%
- Activity (SK-MEL-5): 88.4%
- Activity (NCI/ADR-RES): 93.99%
- Activity (A549): 94.61%
- diameter of the inhibition zone (DIZ) (Bacillus subtilis): 0 cm
